Data published in ChEMBL document CHEMBL4251559, “Design, synthesis, and evaluation of NDGA analogues as potential anti-ischemic stroke agents” (Eur J Med Chem, 2018).
Calls of active or inactive are those of the source. No cut-off for these calls is given here.

How the values were obtained:
Rattus norvegicus [1] = test: Antiischemic stroke activity in Sprague-Dawley rat middle cerebral artery occlusion-induced ischemia-reperfusion injury model assessed as decrease in infarct size at 0.2 mg/kg, icv as nanoparticle measured after 72 hrs by TTC staining-based assay; type: functional, organism-based
How it was run: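 Male Sprague-Dawley rats (250-280 g), n = 7 per group. Nanoparticle-loaded drug (0.2 mg/kg) or isovolumetric saline or vehicle (polymer:DMSO:distilled water 50 mg:1 mL:3 mL) given by intracerebroventricular injection 2 h before MCAO. Filament occlusion for 2 h, then 72 h reperfusion. Brain slices stained with TTC at 37 °C for 30 min, photographed, and infarct area quantified by image analysis.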

Rattus norvegicus [2] = test: Antiischemic stroke activity in Sprague-Dawley rat middle cerebral artery occlusion-induced ischemia-reperfusion injury model assessed as decrease in neurological score at 0.2 mg/kg, icv as nanoparticle measured after 72 hrs by Longa's method; type: functional, organism-based
How it was run: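 Male Sprague-Dawley rats (250-280 g), n = 7 per group. Intracerebroventricular injection of nanoparticle formulation 0.2 mg/kg 2 h before MCAO. Vehicle was polymer:DMSO:distilled water (50 mg:1 mL:3 mL). Intraluminal thread (about 1.8 cm) via ECA, 2 h occlusion, then 72 h reperfusion. Neurological deficit scored at 72 h on Longa's 0–4 scale. Mean ± SD, n ≥ 6.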

PC-12 [3] = test: Cytoprotective activity against H2O2-induced damage in rat PC12 cells assessed as increase in cell viability at 5 uM preincubated for 1 hr followed by H2O2 challenge measured after 24 hrs by MTT assay; type: functional, cell-based
How it was run: (§1)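 PC12 cells at 5×10^3/well, attached overnight. Pretreated with 5 µM compound for 1 h or 24 h, then 400 µM H2O2 for 24 h. MTT (5 mg/mL) for 4 h at 37 °C, formazan dissolved in DMSO, OD read at 490 nm. Viability given as % of untreated control.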

[4] = Antioxidant activity assessed as DPPH radical scavenging activity at 20 mg/ml after 30 mins; type: functional
How it was run: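 Samples were 20 mg/mL solutions in ethanol, mixed with 0.15 mM ethanolic DPPH (80 µL sample plus 120 µL DPPH). Mixtures were incubated 30 min at 25 °C and absorbance read at 517 nm. Ethanol plus DPPH served as the control. % scavenging = [1-(Ai-Aj)/Ac]×100. Run in triplicate.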

PC-12 [5] = test: Cytoprotective activity against H2O2-induced damage in rat PC12 cells assessed as increase in cell viability at 5 uM preincubated for 24 hrs followed by H2O2 challenge measured after 24 hrs by MTT assay; type: functional, cell-based; how it was run: as §1
PC-12 [6] = test: Cytotoxicity against rat PC12 cells assessed as decrease in cell viability at 5 uM after 24 hrs by MTT assay; type: cell-based; details: pc-12, 24 h
How it was run: (§2)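 PC12 cells at 5×10^3/well, attached overnight. Exposed to 5 µM compound for 24 h or 72 h without H2O2. MTT 4 h at 37 °C, formazan dissolved in DMSO, OD 490 nm. Viability as % of untreated control.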

PC-12 [7] = test: Cytotoxicity against rat PC12 cells assessed as decrease in cell viability at 5 uM after 72 hrs by MTT assay; type: cell-based; details: pc-12, 72 h; how it was run: as §2
[8] = molecular target: T1, Nuclear factor erythroid 2-related factor 2 (Rattus norvegicus) (UniProt O54968); test: Induction of Nrf2 translocation in nucleus of rat PC12 cells at 5 uM after 6 hrs by DAPI staining-based fluorescence microscopic method; type: cell-based
T1 sequence (whole entry): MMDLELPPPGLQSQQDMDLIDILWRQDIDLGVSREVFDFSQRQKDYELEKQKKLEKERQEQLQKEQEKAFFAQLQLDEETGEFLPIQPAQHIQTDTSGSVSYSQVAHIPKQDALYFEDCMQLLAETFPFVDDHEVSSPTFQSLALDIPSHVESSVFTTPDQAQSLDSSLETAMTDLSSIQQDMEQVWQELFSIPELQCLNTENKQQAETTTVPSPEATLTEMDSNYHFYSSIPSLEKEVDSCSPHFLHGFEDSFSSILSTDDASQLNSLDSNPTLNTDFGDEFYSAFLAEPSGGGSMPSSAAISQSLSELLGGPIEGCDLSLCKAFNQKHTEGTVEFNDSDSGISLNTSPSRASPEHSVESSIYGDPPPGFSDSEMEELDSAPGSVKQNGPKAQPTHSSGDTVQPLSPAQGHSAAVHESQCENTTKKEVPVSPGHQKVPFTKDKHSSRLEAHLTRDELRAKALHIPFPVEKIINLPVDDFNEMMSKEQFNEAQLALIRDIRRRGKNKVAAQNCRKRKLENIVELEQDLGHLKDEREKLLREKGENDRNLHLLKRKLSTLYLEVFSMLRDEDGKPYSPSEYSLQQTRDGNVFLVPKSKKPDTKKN
How it was run: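 PC12 cells on coverslips treated with 5 µM compound for 6 h. Fixed in 4% paraformaldehyde (20 min, 4 °C), permeabilised with 1% Triton X-100, blocked with 1% BSA. Anti-Nrf2 (1:300) overnight at 4 °C, then PE-labelled secondary (1:300) 1 h in the dark. DAPI counterstain, imaged by fluorescence microscopy.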

[9] = molecular target: T1, Nuclear factor erythroid 2-related factor 2 (Rattus norvegicus); test: Induction of Nrf2 translocation in nucleus of rat PC12 cells assessed as upregulation of HO-1 protein expression at 10 uM after 24 hrs by Western blot method; type: cell-based
How it was run: (§3)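 PC12 cells treated 24 h at 2.5, 5 or 10 µM; reference compounds at 10 µM. Lysed in ice-cold RIPA, run on 10% SDS-PAGE and transferred to PVDF. Probed with anti-HO-1 (1:300) and GAPDH (1:1000) overnight at 4 °C, then HRP anti-rabbit IgG 1 h. Mean ± SD, n = 3, one-way ANOVA with Tukey test.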

PC-12 [10] = test: Cytoprotective activity against H2O2-induced damage in rat PC12 cells assessed as decrease in ROS accumulation at 5 uM preincubated for 1 to 24 hrs followed by H2O2 challenge measured after 3 hrs by DCFH-DA dye-based flow cytometric method; type: functional, cell-based
How it was run: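 PC12 cells seeded at 3 × 10^5/mL and attached overnight. Pre-incubated 1 h or 24 h with 5 µM compound, then H2O2 for 3 h. Loaded with DCFH-DA at 37 °C for 30 min, detached enzymatically, washed in PBS, filtered and analysed by flow cytometry. Mean ± SD, n = 3.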

PC-12 [11] = test: Cytoprotective activity against H2O2-induced damage in rat PC12 cells assessed as increase in cell viability preincubated for 1 to 24 hrs followed by H2O2 challenge measured after 24 hrs by MTT assay; type: functional, cell-based
How it was run: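 PC12 cells at 5×10^3/well, attached overnight. Pretreated 1 h or 24 h at 2.5, 5 or 7.5 µM, then 400 µM H2O2 for 24 h. MTT 4 h at 37 °C, DMSO solubilisation, OD 490 nm. Viability as % of control. Mean ± SD, n = 3, one-way ANOVA with Tukey test.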

PC-12 [12] = test: Cytoprotective activity against H2O2-induced damage in rat PC12 cells assessed as decrease in MDA levels preincubated for 1 to 24 hrs followed by H2O2 challenge measured after 16 hrs; type: functional, cell-based
How it was run: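 PC12 cells in DMEM with 10% FBS at 37 °C, 5% CO2. Pre-incubated 1 h or 24 h with compound (2.5, 5, 7.5 µM; reference compounds 5 µM), then exposed to 700 µM H2O2 for 16 h. Supernatant taken after centrifugation at 1600 × g for 10 min at 4 °C, and MDA measured with a kit. Mean ± SD, n = 3, one-way ANOVA with Tukey test.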

[13] = molecular target: T1, Nuclear factor erythroid 2-related factor 2 (Rattus norvegicus); test: Induction of Nrf2 translocation in nucleus of rat PC12 cells assessed as upregulation of HO-1 protein expression after 24 hrs by Western blot method; type: cell-based; how it was run: as §3
[14] = molecular target: T1, Nuclear factor erythroid 2-related factor 2 (Rattus norvegicus); test: Induction of Nrf2 translocation in nucleus of rat PC12 cells assessed as upregulation of HO-1 protein expression at 5 uM after 24 hrs by Western blot method

Row | SMILES | Activity (PC-12 [3]) | Activity [4] | further results
1 | CC1=NN(c2ccccc2)C(=O)C1 | – | – | Activity (Rattus norvegicus [1]): Active; Activity (Rattus norvegicus [2]): Active
2 | O=C1/C(=C/c2ccc(O)c(O)c2)CN(C(=O)OCc2ccccc2)C/C1=C\c1ccc(O)c(O)c1 | Active | Active | –
3 | O=C1/C(=C/c2ccc(O)c(O)c2)CSC/C1=C\c1ccc(O)c(O)c1 | Active | Active | –
4 | CCOC(=O)N1C/C(=C\c2ccc(O)c(O)c2)C(=O)/C(=C/c2ccc(O)c(O)c2)C1 | Active | Active | –
5 | CN1C/C(=C\c2ccc(O)c(O)c2)C(=O)/C(=C/c2ccc(O)c(O)c2)C1 | Active | Active | –
6 | O=C1/C(=C/c2ccc(O)c(O)c2)CN(CCc2ccccc2)C/C1=C\c1ccc(O)c(O)c1 | Active | Active | –
7 | O=C1/C(=C/c2ccc(O)c(O)c2)CNC/C1=C\c1ccc(O)c(O)c1 | Active | Active | Activity (PC-12 [5]): Active; Activity (PC-12 [6]): Non-Toxic; Activity (PC-12 [7]): Toxic
8 | O=C1/C(=C/c2ccc(O)c(O)c2)CN(C2CC2)C/C1=C\c1ccc(O)c(O)c1 | Active | Active | –
9 | O=C1/C(=C/c2ccc(O)c(O)c2)CN(Cc2ccccc2)C/C1=C\c1ccc(O)c(O)c1 | Active | Active | –
10 | CCCN1C/C(=C\c2ccc(O)c(O)c2)C(=O)/C(=C/c2ccc(O)c(O)c2)C1 | Active | Active | –
11 | O=C1/C(=C/c2ccc(O)c(O)c2)COC/C1=C\c1ccc(O)c(O)c1 | Active | Active | Activity (PC-12 [5]): Active; Activity (PC-12 [6]): Non-Toxic; Activity (PC-12 [7]): Toxic
12 | C[C@H](Cc1ccc(O)c(O)c1)[C@@H](C)Cc1ccc(O)c(O)c1 | Active | Active | Activity [8]: Active; Activity [9]: Active
13 | CC(C)(C)c1cc(O)ccc1O | – | – | Activity [8]: Active; Activity [9]: Active
14 | O=C1C(=Cc2ccc(O)c(O)c2)CCC/C1=C\c1ccc(O)c(O)c1 | Active | Active | –
15 | O=C1C(=Cc2ccc(O)c(O)c2)CC/C1=C\c1ccc(O)c(O)c1 | Active | Active | Activity (PC-12 [10]): Active; Activity [8]: Active; Activity (PC-12 [11]): Dose-dependent effect; Activity (Rattus norvegicus [1]): Active; Activity (PC-12 [12]): Dose-dependent effect; Activity [13]: Dose-dependent effect; Activity (Rattus norvegicus [2]): Active; Activity (PC-12 [5]): Active; Activity (PC-12 [6]): Non-Toxic; Activity [14]: inactive; Activity (PC-12 [7]): Toxic
